Source: ChEMBL document CHEMBL3784971, “Synthesis, characterization, antimicrobial and biofilm inhibitory studies of new esterquats” (Bioorg Med Chem Lett, 2016)
Values after ≈ are worked out from the molar mass of the structure shown.

Columns and labels:
Candida albicans = experiment: Antimicrobial activity against Candida albicans MTCC 3017 assessed as growth inhibition after 24 hrs by agar well diffusion method; type: functional; conditions: MTCC 3017, 24 h
Staphylococcus aureus [1] = experiment: Bactericidal activity against Staphylococcus aureus MLS16 MTCC 2940 after 24 hrs by serial dilution method; type: functional; conditions: MLS16 MTCC 2940, 24 h
Raoultella planticola [2] = experiment: Bactericidal activity against Klebsiella planticola MTCC 530 after 24 hrs by serial dilution method; type: functional; conditions: MTCC 530, 24 h
Staphylococcus aureus [3] = experiment: Antimicrobial activity against Staphylococcus aureus MLS16 MTCC 2940 assessed as growth inhibition after 24 hrs by agar well diffusion method; type: functional; conditions: MLS16 MTCC 2940, 24 h
Staphylococcus aureus [4] = experiment: Antimicrobial activity against Staphylococcus aureus MTCC 96 assessed as growth inhibition after 24 hrs by agar well diffusion method; type: functional; conditions: MTCC 96, 24 h
Staphylococcus aureus [5] = experiment: Bactericidal activity against Staphylococcus aureus MTCC 96 after 24 hrs by serial dilution method; type: functional; conditions: MTCC 96, 24 h
Micrococcus luteus [6] = experiment: Bactericidal activity against Micrococcus luteus MTCC 2470 after 24 hrs by serial dilution method; type: functional; conditions: MTCC 2470, 24 h
Escherichia coli [7] = experiment: Bactericidal activity against Escherichia coli MTCC 739 after 24 hrs by serial dilution method; type: functional; conditions: MTCC 739, 24 h
Pseudomonas aeruginosa = experiment: Antimicrobial activity against Pseudomonas aeruginosa MTCC 2453 assessed as growth inhibition after 24 hrs by agar well diffusion method; type: functional; conditions: MTCC 2453, 24 h
Raoultella planticola [8] = experiment: Antimicrobial activity against Klebsiella planticola MTCC 530 assessed as growth inhibition after 24 hrs by agar well diffusion method; type: functional; conditions: MTCC 530, 24 h
Bacillus subtilis [9] = experiment: Bactericidal activity against Bacillus subtilis MTCC 121 after 24 hrs by serial dilution method; type: functional; conditions: MTCC 121, 24 h
Bacillus subtilis [10] = experiment: Antimicrobial activity against Bacillus subtilis MTCC 121 assessed as growth inhibition after 24 hrs by agar well diffusion method; type: functional; conditions: MTCC 121, 24 h
Micrococcus luteus [11] = experiment: Antimicrobial activity against Micrococcus luteus MTCC 2470 assessed as growth inhibition after 24 hrs by agar well diffusion method; type: functional; conditions: MTCC 2470, 24 h
Escherichia coli [12] = experiment: Antimicrobial activity against Escherichia coli MTCC 739 assessed as growth inhibition after 24 hrs by agar well diffusion method; type: functional; conditions: MTCC 739, 24 h
Staphylococcus aureus [13] = experiment: Antibiofilm activity against Staphylococcus aureus MTCC 96 after 24 hrs by crystal violet staining based assay; type: functional, organism-based; conditions: MTCC 96, 24 h
In short: (§1)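 Biofilm inhibition tested for amine esters and esterquats. IC50 values (µg/mL) are the mean of three determinations, with ciprofloxacin as reference.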

Micrococcus luteus [14] = experiment: Antibiofilm activity against Micrococcus luteus MTCC 2470 after 24 hrs by crystal violet staining based assay; type: functional, organism-based; conditions: MTCC 2470, 24 h; in short: as §1
Staphylococcus aureus [15] = experiment: Antibiofilm activity against Staphylococcus aureus MLS16 MTCC 2940 after 24 hrs by crystal violet staining based assay; type: functional, organism-based; conditions: MLS16 MTCC 2940, 24 h; in short: as §1

| MIC (Candida albicans) [µg/mL] | MIC (Staphylococcus aureus [3]) [µg/mL] | MIC (Staphylococcus aureus [4]) [µg/mL] | MIC (Pseudomonas aeruginosa) [µg/mL] | MIC (Bacillus subtilis [10]) [µg/mL] | MIC (Micrococcus luteus [11]) [µg/mL] | MIC (Escherichia coli [12]) [µg/mL] | IC50 (Staphylococcus aureus [13]) [µg/mL] | IC50 (Micrococcus luteus [14]) [µg/mL] | IC50 (Staphylococcus aureus [15]) [µg/mL] | Compound | MBC (Staphylococcus aureus [1]) [µg/mL] | MBC (Raoultella planticola [2]) [µg/mL] | MBC (Staphylococcus aureus [5]) [µg/mL] | MBC (Micrococcus luteus [6]) [µg/mL] | MBC (Escherichia coli [7]) [µg/mL] | MIC (Raoultella planticola [8]) [µg/mL] | MBC (Bacillus subtilis [9]) [µg/mL] |
| --- | --- | --- | --- | --- | --- | --- | --- | --- | --- | --- | --- | --- | --- | --- | --- | --- | --- |
| > 125 | > 125 | > 125 | > 125 | > 125 | > 125 | > 125 | – | – | – | CCCCCCCCCCCCCCCCCC[N+](C)(C)CCCCCCCCCCC(=O)OC.[Cl-] | > 125 | > 125 | > 125 | > 125 | > 125 | > 125 | > 125 |
| > 125 | 31.2 (≈ 82.2 µM) | 31.2 (≈ 82.2 µM) | > 125 | 62.5 (≈ 165 µM) | 15.6 (≈ 41.1 µM) | > 125 | 21.3 (≈ 56.1 µM) | 19.9 (≈ 52.4 µM) | 20.8 (≈ 54.8 µM) | COC(=O)CCCCCCCCCCN(C1CCCCC1)C1CCCCC1 | > 125 | > 125 | 62.5 (≈ 165 µM) | 31.2 (≈ 82.2 µM) | > 125 | > 125 | > 125 |
| > 125 | > 125 | > 125 | > 125 | > 125 | > 125 | > 125 | – | – | – | CCCCCCCCCCCC[N+](C)(CCCCCCCCCCC(=O)OC)CCCCCCCCCCC(=O)OC.[Cl-] | > 125 | > 125 | > 125 | > 125 | > 125 | > 125 | > 125 |
